In paper PMC2715132 (The Journal of Experimental Medicine, 2009):
Where two headings read alike, the source gives them in different places.

Key:
[1] = test system: T. gondii RH WT; experiment: T. gondii growth in HFF monolayer, [3H]uracil incorporation; type: cell-based; details: Toxoplasma gondii
How it was run: (§1)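 Confluent human fibroblasts infected with tachyzoites with or without test compound. After 72 h, washed and pulsed with [3H]uracil for 4 h, then washed and solubilized. Acid-precipitable radioactivity counted by liquid scintillation. EC50 by nonlinear regression.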

[2] = test system: T. gondii Prugniaud; experiment: as above; type: cell-based; details: Toxoplasma gondii, read-out: EC50 (nM ± SD)
How it was run: as §1

[3] = test system: T. gondii RH WT; experiment: Immunofluorescence of intracellular T. gondii; type: cell-based, Toxoplasma gondii; details: IFA, 24 h, 40 nM FR235222, 1 µM pyrimethamine
How it was run: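 Confluent HFF monolayers infected with RH tachyzoites with 40 nM test compound, 0.1% DMSO or 1 µM pyrimethamine for 24 h. Fixed/permeabilized 20 min (3% formaldehyde, 0.2% Triton X-100) and blocked with 5% FBS/5% goat serum. Stained with anti-AcH4 antiserum and anti-IMC1 monoclonal (1:1,000), Alexa 568/488 secondaries, and Hoechst 33258 for DNA.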

[4] = test system: T. gondii RH M190D4; experiment: T. gondii growth in HFF monolayer, [3H]uracil incorporation; type: cell-based, Toxoplasma gondii
How it was run: as §1

[5] = test system: T. gondii type II Prugniaud strain; experiment: Bradyzoite differentiation, SRS9/P36 expression by IFA; type: cell-based, Toxoplasma gondii
[6] = test system: histone H4 acetylation in T. gondii TgHDAC3^T99I resistant line; experiment: Immunoblot of histone acetylation in extracellular tachyzoites; type: cell-based, Toxoplasma gondii; details: 20 nM FR235222, immunoblot
[7] = test system: histone H4 acetylation in T. gondii TgHDAC3^T99A resistant line; experiment: as above; type: cell-based, Toxoplasma gondii; details: 20 nM FR235222, immunoblot
[8] = test system: N. caninum; experiment: N. caninum growth in HFF monolayer; type: cell-based, Neospora caninum; details: read-out: EC50 (nM ± SD), mean ± SD
[9] = test system: histone H4 acetylation in T. gondii RH WT; experiment: Immunoblot of histone acetylation in extracellular tachyzoites; type: cell-based, Toxoplasma gondii
[10] = test system: HFFs; experiment: Mammalian host cell proliferation; type: cell-based, human; details: in vitro, parasites versus HFF cells
[11] = test system: 20.m00351 mRNA, T. gondii type II Prugniaud strain; experiment: Semiquantitative RT-PCR of 20.m00351 mRNA; type: cell-based, Toxoplasma gondii; details: 40 nM FR235222 for 3 d, n = 3
[12] = test system: P. falciparum; experiment: Antimalarial activity in vitro, P. falciparum intraerythrocytic growth; type: cell-based, Plasmodium falciparum; details: 3D7 chloroquine sensitive, Dd2 chloroquine resistant, Fig. 1 C, n = 4
How it was run: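 Drug exposure: 48 h for asynchronous 3D7 and Dd2 cultures, 20 h for plasmion-enriched 3D7 schizonts. Growth was read by […] incorporation, and EC50 was derived by nonlinear regression.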

[13] = read-out: EC50, T. gondii intracellular growth
[14] = read-out: EC50 (nM ± SD), T. gondii RH M190D4 (FR235222-resistant mutant, TgHDAC3 T99A) in HFF monolayer, [3H]uracil incorporation, mean ± SD

CCc1nc(N)nc(N)c1-c1ccc(Cl)cc1 [Pyrimethamine, pyrimethamine]
EC50 ([1]; read-out: EC50 (nM ± SD), SD): 285 ± 61 nM | EC50 [1, 13]: 300 nM | EC50 [2]: 195 ± 1 nM | AcH4 signals in nuclei of treated parasites versus DMSO control [3]: not observed | EC50 ([4]; Toxoplasma gondii, read-out: EC50 (nM ± SD)): 300 ± 11 nM | induction of SRS9/P36 ([5]; 1 µM pyrimethamine, 2–3 d, IFA with anti-P36): very weak induction

CCC(=O)CCCCC[C@@H]1NC(=O)[C@H]2CCCCN2C(=O)[C@H]([C@@H](C)CC)NC(=O)[C@H](Cc2cn(OC)c3ccccc23)NC1=O [Apicidin, apicidin]
EC50 [4, 14]: 67 ± 16 nM

O=C(CCCCCN1C(=O)c2cccc3cccc(c23)C1=O)NO [Scriptaid]
EC50 [1, 13]: 400 nM

FR235222
change of AcH4 signals [6]: remained unchanged | increase of AcH4 signals [7]: approximately threefold | EC50 [8]: 8 ± 2 nM | increase of AcH4 signals ([9]; WT, 20 nM FR235222, immunoblot): approximately eightfold | increase of AcH4 signals ([9]; extracellular tachyzoites incubated with drug 4 h, immunoblot): approximately eightfold | acetylation of histones H2B (K12 and K15) and H3K9 ([9]; immunoblot, FR235222 treatment (Fig. S2)): not affected | sensitivity of parasites relative to HFF cells [10]: ~10 times | 20.m00351 mRNA levels [11]: accumulated | comparison of EC50s on clones 3D7 and Dd2 [12]: equivalent | AcH4 signals in nuclei of treated parasites versus DMSO control [3]: higher | EC50 [4, 14]: 62 ± 5 nM | parasitic vacuoles expressing SRS9/P36 ([5]; 40 nM FR235222, 2–3 d, IFA with anti-P36, n = 2): ~80%
